Test results reported in ChEMBL document CHEMBL1799968, “Dimethyl-diphenyl-propanamide derivatives as nonsteroidal dissociated glucocorticoid receptor agonists” (J Med Chem, 2010).
pEC50, pKi: −log10 of the molar value.

Key:
Progesterone receptor = target: T1, Progesterone receptor (Homo sapiens, UniProt P06401); test: Binding affinity to progesterone receptor by fluorescence polarization assay
T1 sequence (P06401 whole entry): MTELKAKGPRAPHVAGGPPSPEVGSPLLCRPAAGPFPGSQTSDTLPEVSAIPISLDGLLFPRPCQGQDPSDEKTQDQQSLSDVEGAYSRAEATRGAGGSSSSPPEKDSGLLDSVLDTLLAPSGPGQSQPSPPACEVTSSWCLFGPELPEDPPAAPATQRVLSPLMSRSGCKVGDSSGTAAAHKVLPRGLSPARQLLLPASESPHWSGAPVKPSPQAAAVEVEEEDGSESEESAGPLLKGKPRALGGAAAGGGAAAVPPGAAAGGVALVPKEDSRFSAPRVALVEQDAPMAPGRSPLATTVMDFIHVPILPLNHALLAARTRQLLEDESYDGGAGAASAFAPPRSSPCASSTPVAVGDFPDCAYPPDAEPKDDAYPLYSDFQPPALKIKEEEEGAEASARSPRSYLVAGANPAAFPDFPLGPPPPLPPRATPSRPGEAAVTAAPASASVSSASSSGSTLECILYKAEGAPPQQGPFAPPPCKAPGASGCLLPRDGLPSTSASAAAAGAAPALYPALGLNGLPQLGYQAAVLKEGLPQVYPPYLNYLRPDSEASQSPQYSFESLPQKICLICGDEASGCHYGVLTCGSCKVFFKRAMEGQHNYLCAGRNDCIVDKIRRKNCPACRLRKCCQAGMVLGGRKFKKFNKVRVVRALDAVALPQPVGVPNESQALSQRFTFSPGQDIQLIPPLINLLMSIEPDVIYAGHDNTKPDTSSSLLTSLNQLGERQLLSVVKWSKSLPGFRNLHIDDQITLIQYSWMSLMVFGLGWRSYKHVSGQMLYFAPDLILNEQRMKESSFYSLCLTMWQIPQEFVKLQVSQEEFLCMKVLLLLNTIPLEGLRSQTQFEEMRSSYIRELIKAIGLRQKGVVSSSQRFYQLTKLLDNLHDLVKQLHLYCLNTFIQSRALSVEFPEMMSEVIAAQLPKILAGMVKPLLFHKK
Procedure, shortened: (§1)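 Fluorescence polarization competition of test compound against a fluorescently labelled ligand for binding to full-length receptor or its ligand-binding domain.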

[1] = target: T2, Glucocorticoid receptor (Homo sapiens) (UniProt P04150); test: Transrepression activity of glucocorticoid receptor in human A549 cells assessed as inhibition of IL1beta-stimulated NFkappaB-dependent E-selectin transcription by luciferase reporter gene assay relative to Dexamethasone; format: cell-based
T2 sequence (whole entry): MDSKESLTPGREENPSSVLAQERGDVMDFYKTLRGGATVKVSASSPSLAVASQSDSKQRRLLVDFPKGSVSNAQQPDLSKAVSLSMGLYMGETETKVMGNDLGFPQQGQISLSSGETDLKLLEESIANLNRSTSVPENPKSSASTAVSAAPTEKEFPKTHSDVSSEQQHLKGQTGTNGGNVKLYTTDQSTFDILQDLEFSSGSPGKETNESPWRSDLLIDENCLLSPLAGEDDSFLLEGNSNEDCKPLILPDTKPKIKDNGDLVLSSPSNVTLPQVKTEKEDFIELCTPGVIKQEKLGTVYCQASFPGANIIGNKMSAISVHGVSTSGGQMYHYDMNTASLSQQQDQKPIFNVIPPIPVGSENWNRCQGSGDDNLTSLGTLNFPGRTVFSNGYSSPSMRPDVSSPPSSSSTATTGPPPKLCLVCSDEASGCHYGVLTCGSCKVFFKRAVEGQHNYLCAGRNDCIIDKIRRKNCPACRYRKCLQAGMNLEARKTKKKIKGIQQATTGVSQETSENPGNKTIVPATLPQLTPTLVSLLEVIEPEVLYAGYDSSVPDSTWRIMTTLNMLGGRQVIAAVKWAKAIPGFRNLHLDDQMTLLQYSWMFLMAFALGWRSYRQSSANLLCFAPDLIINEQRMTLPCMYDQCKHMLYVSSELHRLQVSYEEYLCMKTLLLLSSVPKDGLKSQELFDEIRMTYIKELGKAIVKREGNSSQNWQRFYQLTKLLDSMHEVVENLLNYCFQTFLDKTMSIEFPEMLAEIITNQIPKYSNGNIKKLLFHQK

Glucocorticoid receptor [2] = target: T3, Glucocorticoid receptor (Homo sapiens, UniProt P04150); test: Transactivation activity at glucocorticoid receptor in human 13D3/Huh7 cells assessed as induction of tyrosine aminotransferase activity after 24 hrs; format: cell-based, Huh-7
T3 sequence (P04150 whole entry): T2 sequence (whole entry)

Estrogen receptor = target: T4, Estrogen receptor (Homo sapiens, UniProt P03372); test: Binding affinity to ERalpha by fluorescence polarization assay; procedure, shortened: as §1
T4 sequence (P03372 whole entry): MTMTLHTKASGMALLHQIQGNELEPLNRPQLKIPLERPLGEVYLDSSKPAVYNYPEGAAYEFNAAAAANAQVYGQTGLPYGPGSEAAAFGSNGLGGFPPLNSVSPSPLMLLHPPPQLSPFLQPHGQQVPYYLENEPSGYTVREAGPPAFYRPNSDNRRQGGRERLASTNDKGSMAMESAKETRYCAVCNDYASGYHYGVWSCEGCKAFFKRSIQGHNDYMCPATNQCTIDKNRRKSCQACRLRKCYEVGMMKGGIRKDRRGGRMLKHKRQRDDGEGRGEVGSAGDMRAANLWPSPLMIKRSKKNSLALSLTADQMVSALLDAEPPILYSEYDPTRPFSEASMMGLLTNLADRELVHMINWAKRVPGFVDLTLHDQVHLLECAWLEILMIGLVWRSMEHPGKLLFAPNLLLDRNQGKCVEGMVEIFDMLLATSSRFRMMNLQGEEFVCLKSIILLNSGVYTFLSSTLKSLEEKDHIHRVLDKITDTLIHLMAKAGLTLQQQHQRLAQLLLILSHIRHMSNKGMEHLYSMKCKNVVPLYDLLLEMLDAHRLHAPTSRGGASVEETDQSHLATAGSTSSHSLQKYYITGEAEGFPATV

[3] = target: T2, Glucocorticoid receptor (Homo sapiens); test: Transrepression activity of glucocorticoid receptor in human A549 cells expressing AP-1 assessed as inhibition of PMA-induced AP-1 activity by luciferase reporter gene assay relative to Dexamethasone; format: cell-based
Procedure, shortened: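 Human A549 lung epithelial cells stably transfected with a 5×AP-1 response element luciferase reporter. AP-1 was induced with PMA (15 ng/mL), and inhibition was read as decreased luciferase.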

[4] = Selectivity ratio of Ki of GRapha to Ki of progesterone receptor
[5] = target: T2, Glucocorticoid receptor (Homo sapiens); test: Transactivation activity at glucocorticoid receptor in human 13D3/Huh7 cells assessed as induction of tyrosine aminotransferase activity after 24 hrs relative to Dexamethasone; format: cell-based; settings: Huh-7
Procedure, shortened: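 Human 13D3/Huh7 hepatoma cells, 20 K/well, were incubated overnight at 37 °C/5% CO2. They were then treated overnight with compounds in assay medium containing 20 μM forskolin. The reaction was stopped with KOH and A340 read. Results are % activation, with EC50 derived.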

Glucocorticoid receptor [6] = target: T3, Glucocorticoid receptor; test: Transrepression activity of glucocorticoid receptor in human A549 cells expressing AP-1 assessed as inhibition of PMA-induced AP-1 activity by luciferase reporter gene assay; format: cell-based

SMILES | pKi (Progesterone receptor) | Efficacy [1] [%] | pEC50 (Glucocorticoid receptor [2]) | pKi (Estrogen receptor) | Efficacy [3] [%] | Ratio Ki [4] | Efficacy [5] [%] | pEC50 (Glucocorticoid receptor [6])
CC(C)(C(=O)Nc1nccs1)[C@@H](c1ccccc1)c1ccc(O)c(Br)c1 | 7.51 | 71 | 6.85 | < 4.30 | 83 | 66 | 29 | 7.40
CC(C)(C(=O)Nc1nncs1)[C@H]1c2ccccc2Oc2cc(O)ccc21 | 7.28 | 62 | 7.04 | 5.26 | 82 | 66 | 45 | 8.11
CC(C)(C(=O)Nc1nccs1)[C@@H](c1ccccc1)c1ccc(O)cc1 | 6.56 | 52 | 6.60 | < 4.00 | 63 | 227 | 21 | 7.39
CC(C)(C(=O)Nc1nccs1)[C@H]1c2ccccc2Oc2cc(O)ccc21 | 7.66 | 68 | 7.57 | 5.64 | 81 | 73 | 39 | 7.76
CC(C)(C(=O)Nc1nccs1)[C@@H](c1ccccc1)c1ccc(O)c(F)c1 | 7.28 | 68 | 7.44 | < 4.30 | 79 | 66 | 48 | 7.80
